ChEMBL document CHEMBL3120057, “Bioactive limonoids from the leaves of Azaridachta indica (Neem)” (J Nat Prod, 2014)
The source made the active and inactive calls. The calls are words filed in the database; no cut-off is given here.

Columns and labels:
HeLa [1] = test: Cytotoxicity against human HeLa cells assessed as growth inhibition at 100 uM after 48 hrs by trypan blue exclusion assay; format: functional, cell-based
Outline: (§1)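 Cells cultured in DMEM with 10% FBS, streptomycin and penicillin at 37 °C under 5% CO2, and plated at 1.2 × 10^5/mL one day before treatment. Single 100 μM exposure for 48 h from DMSO stock diluted in medium. Viability read by MTT at 550 nm, blank-subtracted, as % of DMSO-vehicle control. Random checks by trypan blue exclusion count.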

PC-3 [2] = test: Cytotoxicity against human PC3 cells assessed as growth inhibition at 100 uM after 48 hrs by trypan blue exclusion assay; format: functional, cell-based; outline: as §1
PC-3 [3] = test: Cytotoxicity against human PC3 cells after 48 hrs; format: functional, cell-based; conditions: PC-3, 48 h
Outline: (§2)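 MTT viability. ATCC cells in DMEM with 10% FBS and penicillin/streptomycin at 37 °C under 5% CO2, plated at 1.2 × 10^5/mL the day before dosing. Exposed 48 h to 20−100 μM (DMSO stocks diluted in medium). Formazan dissolved in DMSO and read at 550 nm. Viability expressed as % of vehicle control, blank-subtracted. Checked by trypan blue count. PEITC as positive control. Mean ± SD, at least three experiments in duplicate.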

HeLa [4] = test: Cytotoxicity against human HeLa cells after 48 hrs; format: functional, cell-based; outline: as §2
[5] = biological target: Heat shock protein HSP 90-alpha (Homo sapiens, UniProt P07900); test: Binding affinity to recombinant HSP90-alpha (unknown origin) by surface plasmon resonance analysis

Activity [5]	Structure (SMILES)	growth inhibition (GI) (HeLa [1])	growth inhibition (GI) (PC-3 [2])	IC50 (PC-3 [3])	IC50 (HeLa [4])	Kd [5]
	COc1cc(/C=C/C(=O)OC[C@H]2O[C@@H](OC(C)(C)C(=O)O)[C@H](O)[C@@H](O)[C@@H]2O)cc(OC)c1O	inactive	inactive			
	CC(=O)O[C@@H]1[C@H](O)[C@H]2C(C)(C)C(=O)C=C[C@]2(C)[C@H]2CC[C@]3(C)C(=CC[C@H]3[C@@H]3CC(=O)OC3=O)[C@]12C (relative stereo)	Active	Active	> 100 µM	95 µM	
	COC(=O)[C@H]1OC[C@]23[C@@H]1[C@](C)([C@]14O[C@@]1(C)[C@H]1C[C@@H]4O[C@@H]4OC=C[C@@]41O)[C@H](O)[C@@H]1OC[C@](C(=O)OC)([C@H](O)C[C@@H]2O)[C@H]13	inactive	inactive			
	C/C=C(\C)C(=O)O[C@H]1C[C@@H](O)[C@@]2(C(=O)OC)CO[C@H]3[C@@H](O)[C@@](C)([C@]45O[C@@]4(C)[C@H]4C[C@@H]5O[C@@H]5OC=C[C@@]54O)[C@@H]4[C@@H](C(=O)OC)OC[C@@]14[C@@H]32	inactive	inactive			
	CC(=O)O[C@@H]1[C@H](O)[C@H]2C(C)(C)C(=O)C=C[C@]2(C)[C@H]2CC[C@]3(C)C(=CC[C@H]3c3ccoc3)[C@]12C [NIMONOL]	Active	Active	95 µM	77 µM	
	C/C=C(\C)C(=O)O[C@H]1C[C@@H](O)[C@@]2(C)CO[C@H]3[C@H]4O[C@@H]5C[C@@H](c6ccoc6)C(C)=C5[C@@]4(C)[C@H](CC(=O)OC)[C@]1(C)[C@@H]32 [DESACETYL SALANNIN]	inactive	inactive			0.033 µM
	CC(=O)O[C@@H]1[C@H](O)[C@H]2C(C)(C)C(=O)CC[C@]2(C)[C@H]2CC[C@]3(C)C(=CC[C@H]3[C@H]3COC(=O)C3)[C@]12C	inactive	inactive			
	CC(=O)O[C@@H]1[C@H](O)[C@H]2C(C)(C)C(=O)CC[C@]2(C)[C@H]2CC[C@]3(C)C(=CC[C@H]3[C@@H]3CC(=O)OC3=O)[C@]12C (relative stereo)	inactive	inactive			
	CC(=O)O[C@H]1C[C@@H](OC(C)=O)[C@@]2(C)CO[C@@H]3[C@@H](O)[C@@]4(C)C5=CC[C@@H](c6ccoc6)[C@]5(C)CC[C@@H]4[C@]1(C)[C@@H]32	Active	Active	80 µM	74 µM	0.049 µM
inactive	CC(=O)O[C@@H]1C[C@H](OC(=O)C=C(C)C)[C@@]2(C)[C@H]3[C@@H](OC[C@]13C)[C@@H](O)[C@@]1(C)C3=CC[C@@H]([C@@H]4COC(=O)C4)[C@]3(C)CC[C@@H]12	inactive	inactive			
	CC(=O)O[C@@H]1[C@H](O)[C@H]2C(C)(C)C(=O)CC[C@]2(C)[C@H]2CC[C@]3(C)C(=CC[C@H]3C3=COC(=O)C3O)[C@]12C (stereo partly drawn)	inactive	inactive			
	CC(=O)O[C@@H]1[C@H](O)[C@H]2C(C)(C)C(=O)C=C[C@]2(C)[C@H]2CC[C@]3(C)C(=CC[C@H]3C3=COC(=O)C3O)[C@]12C (relative stereo)	inactive	inactive			
inactive	COC(=O)C[C@H]1[C@]2(C)C3=C(C)[C@H](C4=CC(=O)OC4O)C[C@@H]3O[C@@H]2[C@H](O)[C@@H]2[C@]1(C)C(=O)C=C[C@@]2(C)O (stereo partly drawn)	inactive	inactive			
	CC(=O)O[C@@H]1[C@H](O)[C@H]2C(C)(C)C(=O)CC[C@]2(C)[C@H]2CC[C@]3(C)C(=CC[C@H]3c3ccoc3)[C@]12C	Active	Active	90 µM	74 µM	
inactive	COC(=O)C[C@H]1[C@]2(C)C3=C(C)[C@H](C4=COC(=O)C4O)C[C@@H]3O[C@@H]2[C@H](O)[C@@H]2[C@]1(C)C(=O)C=C[C@@]2(C)O (stereo partly drawn)	inactive	inactive			
